For one assay, the system named is rotavirus. The following applies: rotavirus infection in vitro; cited from earlier work.
Assay [1] concerns human rotavirus (Wa-1 strain). Put plainly: Antirotavirus activity by cytopathic effect. The format is cell-based. The conditions noted are these: non-cytotoxic concentrations. Summed up:
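MA104 cells grown in 199 medium with 10% fetal bovine serum, penicillin G, streptomycin and amphotericin B at 37 °C, 5% CO2, were infected with human rotavirus Wa-1, which had been propagated in MA104 cells with trypsin (5 μg/ml) and titred as TCID50/ml. Test compound was dissolved in 1% DMSO in 199 medium and filter-sterilised. Read-out was cytopathic-effect inhibition. IC50 came from linear regression of concentration–effect curves, as the mean of three independent experiments.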
(In general: Cytopathic effects are the visible damage that an infection or toxin causes in cultured cells.)

Molecules are shown by their SMILES.

Broadly, the IC50 is the point on the concentration scale where inhibition reaches its midpoint. For the molecule `COc1ccc([C@@H]2CC(=O)c3c(O)cc(O[C@@H]4O[C@H](CO[C@@H]5O[C@@H](C)[C@H](O)[C@@H](O)[C@H]5O)[C@@H](O)[C@H](O)[C@H]4O)cc3O2)cc1O` [hesperidin], in the assay with rotavirus, the IC50 is 10 µM.
Regarding `C[C@@H]1O[C@@H](OC[C@H]2O[C@@H](Oc3c(-c4ccc(O)c(O)c4)oc4cc(O)cc(O)c4c3=O)[C@H](O)[C@@H](O)[C@@H]2O)[C@H](O)[C@H](O)[C@H]1O` [compound 45, rutin], the “antiviral (antirotavirus) activity in words” value in assay [1] is recorded as “did not provide antiviral activity”. In the assay with rotavirus, the “inhibitory effect on rotavirus infection in words” value was “low inhibitory effect”.
For `COc1ccc(-c2cc(=O)c3c(O)cc(O[C@@H]4O[C@H](CO[C@@H]5O[C@@H](C)[C@H](O)[C@@H](O)[C@H]5O)[C@@H](O)[C@H](O)[C@H]4O)cc3o2)cc1O` [dosmin], the 50% inhibitory concentration (IC50) with rotavirus is 10 µM.

Source of the values: paper PMC7126014 (Fitoterapia, 2010).
